Screening data as filed in PubChem.
The list is not random: actives were taken first. Their share in the collection is about 2.5%.
TDP2 absorb = human TDP2 enzyme inhibitors, primary screen, biochemical, epi absorbance, recombinant enzyme. Tyrosyl-DNA phosphodiesterase 2 (Homo sapiens), O95551. inhibition, % at 12.8 µM. 370,000 tested, 0.34% active. T5PNP hydrolysis, p-nitrophenol absorbance 415 nm;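 active = inhibition above the mean of all tested compounds plus 3 SD, set per campaign, cut at about 25% in these data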;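 note: 0% = DMSO with enzyme and 100% = buffer with substrate but no TDP2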
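Assay system: recombinant human TDP2 / Reagent: T5PNP substrate at 5 mM, a TopII-DNA adduct mimic / Measured by: epi absorbance from released p-nitrophenol / Evaluation: % inhibition relative to enzyme-containing and enzyme-free wells / Control set: enzyme-free and DMSO wells / Replicates: each compound tested once, singlicate / Schedule: enzyme reaction with compound for 2 h at 37 °C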
PRMT1 inh = PRMT1 methyltransferase inhibitors, primary screen, biochemical, fluorescence polarization; recombinant PRMT1, activity-based probe fluorescence polarization; inhibition, % at 2.79 µM; 370,000 tested, 1.3% active; AID 652257, 2013;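 active = inhibition above about 21% made by adding two undisclosed values, limit read from the data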
Target sequence (Q99873 whole entry, looked up): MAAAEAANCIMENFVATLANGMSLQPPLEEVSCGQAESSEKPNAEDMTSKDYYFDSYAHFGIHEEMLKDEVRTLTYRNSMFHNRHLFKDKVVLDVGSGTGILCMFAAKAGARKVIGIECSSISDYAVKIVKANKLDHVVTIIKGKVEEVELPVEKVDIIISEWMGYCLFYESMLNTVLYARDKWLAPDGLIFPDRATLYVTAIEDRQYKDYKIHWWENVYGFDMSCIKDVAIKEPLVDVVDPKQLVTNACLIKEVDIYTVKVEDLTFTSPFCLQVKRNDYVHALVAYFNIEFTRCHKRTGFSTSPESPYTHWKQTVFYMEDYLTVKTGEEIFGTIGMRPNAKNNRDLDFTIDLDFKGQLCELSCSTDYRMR
GSTO1 inh = inhibitors of recombinant GSTO1, primary screen, counter-screen for RBBP9 inhibitor project, biochemical, fluorescence polarization; 300,000 tested, 1.1% active; inhibition, % at 5.96 µM; AID 1974, 2009; Glutathione S-transferase omega-1 (Homo sapiens), P78417; activity-based probe fluorescence polarization;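 active = inhibition above the campaign mean inhibition plus 3 SD, cut at about 35% in these data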;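 note: 0% = GSTO1-1 with DMSO and 100% = wells lacking GSTO1-1 enzyme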
Target sequence (P78417 whole entry, looked up): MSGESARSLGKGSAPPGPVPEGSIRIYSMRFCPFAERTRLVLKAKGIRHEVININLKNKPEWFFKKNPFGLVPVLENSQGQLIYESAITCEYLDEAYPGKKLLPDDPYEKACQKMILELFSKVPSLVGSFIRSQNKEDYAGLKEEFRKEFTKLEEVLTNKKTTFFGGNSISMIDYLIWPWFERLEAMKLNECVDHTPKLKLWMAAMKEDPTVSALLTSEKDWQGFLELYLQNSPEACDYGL
PAD4 inh = human PAD4 inhibitors, primary screen, biochemical, fluorescence polarization, 1536-well format; Protein-arginine deiminase type-4 (Homo sapiens), Q9UM07; recombinant PAD4, RCA probe fluorescence polarization; inhibition, % at 6.36 µM; 330,000 tested, 0.41% active; AID 485272, 2010;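 active = percent inhibition above a cutoff equal to the mean of all tested compounds plus 3 SD, cut at about 15% in these data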;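 note: 0% = PAD4 with RCA probe and DMSO and 100% = probe without PAD4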
E coli Lon inh = inhibitors of E. coli Lon protease, primary screen, biochemical, fluorescence polarization; inhibition, % at 7.94 µM; P0A9M0; purified E. coli Lon protease; 360,000 tested, 0.42% active; in the data active = inhibition above about 13%, passing the limit was not always enough;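 note: 0% = enzyme with probe and DMSO and 100% = no enzyme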
PRMT1 inh conf = PRMT1 methyltransferase inhibitors, confirmation, biochemical, fluorescence polarization, triplicate; inhibition, % at 2.79 µM; AID 687036, 2013; recombinant His-PRMT1, activity-based probe fluorescence polarization; 3,300 tested, 42% active; shares compounds with PRMT1 inh;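 active = mean inhibition across replicates above the hit cutoff derived for the earlier primary screen, cut at about 22% in these data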
An asterisk follows results filed as active; x = no result shown.

SMILES	TDP2 absorb	PRMT1 inh	GSTO1 inh	PAD4 inh	E coli Lon inh	PRMT1 inh conf
CCO[C@H]1OC(C(=O)N2CCN(Cc3ccc4c(c3)OCO4)CC2)=C[C@@H](c2csc3ccccc23)[C@@H]1CCCO	-9.9	96.5*	3.9	-3.2	-4.2	-0.6
CC(C)(C)OC(=O)NCC12C=CC(O1)C1C(=O)N(Cc3ccccc3)C(=O)C12 (centres undefined)	-0.8	47.4*	1.5	-0.9	-11.2	8.9
Cc1ccc(/C=C/C(=O)Nc2cccc(S(=O)(=O)N3CCOCC3)c2)o1	2.6	35.9*	1.8	-3.2	-4.2	5.3
O=C(COC(=O)COc1ccccc1)Nc1ncc([N+](=O)[O-])s1	-4.7	40.5*	x	-4.7	6.3	15.0
CCOC(=O)c1sc(=S)n(CC)c1N	0.1	0.2	2.9	0.7	0.9	x
COc1ccc(OCC(=O)OCC(=O)NC2CCCCC2C)cc1 (centres undefined)	1.9	-1.0	x	0.8	1.2	x
O=c1c2ccc(F)cc2sn1-c1ccccc1	-1.3	80.2*	x	x	9.7	94.3*
O=C(O)CCc1ccc(-c2cccs2)n1-c1ccc(C(=O)O)cc1	-10.0	37.3*	1.6	-3.0	-9.6	10.4
CCN(C[C@H]1[C@@H](c2ccc(C3=CCCC3)cc2)[C@H](CO)N1Cc1ccccn1)S(=O)(=O)c1ccccc1[N+](=O)[O-]	-8.2	5.3	x	x	x	x
O=C(CC(Nc1ccc(F)cc1)C(=O)O)c1ccccc1 (centres undefined)	0.1	17.7	-2.8	-3.4	-6.3	x
COc1ccc(N2CCN(C(=O)COC(=O)CSc3ccccc3)CC2)cc1	-0.1	-1.0	x	x	8.6	x
Brc1ccc(-c2csc(NNC3=NCCCCC3)n2)cc1	-6.2	12.3	3.9	-1.1	5.2	x
O=C(CSc1nnc(-c2cccnc2)n1Cc1ccco1)N1c2ccccc2Sc2ccccc21	-7.2	40.5*	-1.2	-1.9	-13.1	16.3
CC(C)(C)[C@@H]1CCC(=O)N(CC[C@H](N=[N+]=[N-])c2ccccc2)CC1	-9.3	-2.0	-1.0	-3.1	-2.7	x
O=C(CSCc1ccco1)c1cccs1	6.5	25.2*	4.6	1.3	-5.3	70.4*
CC(COc1cc(F)cc(F)c1)CN1CCC(C(O)(c2ccccc2)c2ccccc2)CC1 (centres undefined)	-5.4	-9.6	x	x	x	x
O=C(CSc1ccc(-c2ccco2)nn1)NCc1ccc(Cl)cc1	-9.1	43.9*	-4.8	-3.6	-7.5	10.1
COc1cccc(CNC(=O)CSc2ccc(-c3ccco3)nn2)c1	-13.0	8.2	11.4	-7.5	6.0	x
CCCOc1cccc(C2C(C(=O)c3ccco3)=C(O)C(=O)N2c2nnc(C)s2)c1 (centres undefined)	-12.9	32.4*	0.3	-14.4	8.2	10.3
CC[n+]1c(/C=C(\C)Nc2ccccc2)sc2ccccc21	15.2	2.0	15.6	2.7	-6.2	x
CCc1ccc(/C=C/C(=O)c2cc(Br)ccc(=O)c2O)cc1	-3.7	31.5*	9.7	-7.6	-17.1	18.5
COc1ccc(/C=N/Nc2ncnc(Cl)c2N)cc1OC	2.0	5.9	11.2	-4.5	-7.0	x
O=C(O)c1ccc(NS(=O)(=O)c2ccc3c(c2)C2C=CCC2C(c2ccccc2F)N3)cc1 (centres undefined)	13.3	47.3*	x	x	-3.8	13.0
C=CCn1c2ccccc2c2n[nH]c(=S)nc21	-8.5	29.5*	x	x	4.7	4.9
Oc1cccc(/C=N/N=C/c2cccc(O)c2O)c1O	-0.3	14.4	19.5	1.9	-3.7	x
SMILES	TDP2 absorb	PRMT1 inh	GSTO1 inh	PAD4 inh	E coli Lon inh	PRMT1 inh conf
CC1CC2=C(NC(=S)NC2c2ccccc2F)/C(=C/c2ccccc2F)C1 (centres undefined)	-1.0	49.5*	-18.7	-10.6	-1.8	10.3
O=C(NC1CCN(Cc2ccccc2)CC1)c1cccc(S(=O)(=O)Nc2ccc(SC(F)F)cc2)c1	-0.4	41.5*	x	7.4	-1.2	57.6*
c1ccc(COC2COC3C(OCc4ccccc4)COC23)cc1 (centres undefined)	3.5	3.5	x	x	-9.4	x
CCOC(=O)c1cc2c(ccn2C)n1CC(=O)N(Cc1ccccc1)c1ccccc1	-11.4	29.4*	2.6	2.1	7.8	6.2
COC(=O)c1nn(-c2ccc(OC)cc2)c(=O)c2c(N)sc(C)c12	1.7	24.9*	-0.2	-0.2	7.7	-0.4
C[C@H]1CN([C@@H](C)CO)C(=O)c2cc(Br)cnc2O[C@@H]1CN(C)S(C)(=O)=O	3.0	4.6	x	x	-0.5	x
COc1ccc([C@H]2OC(=O)C[C@H]2C(=O)N2CCN(c3ccccc3C(F)(F)F)CC2)cc1OC	-7.0	-0.5	x	x	x	x
CCCn1c(N)c(N(CCOC)C(=O)c2ccc(-c3ccc(Cl)cc3)o2)c(=O)[nH]c1=O	9.7	2.0	9.0	-4.6	-20.1	x
O=C(Nc1cccc(C(=O)O)c1)/C(=C\c1ccco1)NC(=O)c1ccccc1Cl	-8.3	29.8*	4.0	-2.4	-11.0	4.6
Cc1ccc(/C=C/C(=O)OCc2nc(N)nc(Nc3ccccc3C)n2)o1	5.8	34.3*	4.2	-0.6	-4.2	-5.6
COc1ccc(NC(=O)CSc2nnc(-c3cccs3)o2)cc1Cl	-6.3	2.1	x	x	x	x
O=C(O)Cc1sc(N/N=C\c2ccncc2)nc1-c1ccccc1	-1.6	40.7*	-0.4	-4.2	-110.6	10.5
COC(=O)C[C@@H]1CC[C@H]2[C@@H](COc3ccc(NS(=O)(=O)c4ccccc4F)cc3C(=O)N2C)O1	-2.9	-2.0	x	x	x	x
Cc1ccc2c(c1)C1CS(=O)(=O)N(Cc3ccc(F)cc3)CN1C2 (centres undefined)	2.0	1.6	x	x	x	x
O=C(Nc1ccccc1Cl)C(Cl)C(=O)c1ccccc1 (centres undefined)	5.2	-2.4	x	x	4.3	x
NC(=O)CSc1nc2scc(-c3ccco3)c2c(=O)n1-c1ccccc1	-3.1	76.1*	5.4	-7.7	-11.3	9.1
C#CCNC(=O)C[C@H]1C[C@@]2(C(=O)OC)C(=C[C@H](C3CCCC3)O[C@@H]2C)N(CCc2ccc(OC)c(OC)c2)C1=O	-4.2	-0.9	x	x	x	x
COC(=O)C1=C(C)OC(N)=C(C#N)C1c1ccc(OC)c(OC)c1OC (centres undefined)	1.6	5.1	13.1	-1.5	10.2	x
Cc1ccc(/C=C/C(=O)NCCc2cccc(Cl)c2)o1	3.1	45.6*	-0.4	-2.2	3.5	89.6*
COC(=O)C1(Cc2ccc3c(c2)CCC3)Cc2ccc3c(c2C1=O)CCC3 (centres undefined)	1.6	1.2	x	x	-5.6	x
CC(=O)Nc1ccc(SCC(=O)c2c(N)n(Cc3ccccc3)c(=O)n(C)c2=O)cc1	4.3	25.4*	-3.1	3.6	-11.8	17.8
CSC1=NS(=O)(=O)c2c(C)nn(C)c2S1	-1.6	99.7*	4.2	-0.9	-6.0	76.3*
